Experimental data as given in ChEMBL document CHEMBL1649306, “Arylimidamide DB766, a potential chemotherapeutic candidate for Chagas' disease treatment” (Antimicrob Agents Chemother, 2010).
The source made the active and inactive calls. The calls are words filed in the database; no cut-off is given here.

Columns and labels:
Trypanosoma cruzi [1] = assay: Antitrypanosomal activity against Trypanosoma cruzi 762 epimastigotes after 24 hrs by light microscopy; type: functional, organism-based; conditions: Trypanosoma cruzi, 762, 24 h
How it was run: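 Epimastigotes from 5-day exponential cultures, 5 × 10^6 parasites/ml in LIT medium, incubated at 28°C up to 96 h with DB766 0 to 32 μM or Bz 0 to 250 μM. Counted daily in a Neubauer chamber. IC50 averaged from at least three determinations in duplicate.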

Trypanosoma cruzi [2] = assay: Antitrypanosomal activity against Trypanosoma cruzi Y bloodstream forms infected in Swiss-Webster mouse assessed as survival of mouse at 50 mg/kg/day, ip administered 8 days postinfection measured on day 120; type: functional, organism-based
How it was run: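 Male Swiss mice infected i.p. with 10^4 Y strain bloodstream forms. Given 0.2 ml i.p. at 5 and 8 dpi, or daily for 10 days from 5 dpi; reference drug given by gavage. Parasitemia measured by the Pizzi-Brener method, cumulative mortality checked daily to 120 dpi, n ≥ 6 per group.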

Trypanosoma cruzi [3] = assay: Antitrypanosomal activity against bloodstream forms of Trypanosoma cruzi Y after 24 hrs by light microscopy in presence of 96% mouse blood; type: functional, organism-based
How it was run: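 Bloodstream trypomastigotes held at 4°C in freshly isolated mouse blood (96%) with serial dilutions up to 32 μM. Live motile parasites counted by light microscopy in a Neubauer chamber, giving an IC50 for each exposure time.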

Trypanosoma cruzi [4] = assay: Antitrypanosomal activity against Trypanosoma cruzi Columbian bloodstream forms infected in C3H mouse assessed as decrease in parasite load in 50 mg/kg/day, po administered 5 days postinfection for 10 consecutive days measured after 120 days; type: functional, organism-based
Trypanosoma cruzi [5] = assay: Antitrypanosomal activity against Trypanosoma cruzi Y infected in Swiss-Webster mouse assessed as decrease in parasite-induced weight loss at 100 mg/kg/day, po administered 5 days post-infection for 10 consecutive days measured on day 120; type: functional, organism-based
How it was run: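 Body weight of infected, treated mice followed from 0 to 120 dpi.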

[6] = Toxicity in […] mouse assessed as mortality at cumulative dose of 100 mg/kg, ip measured after 48 hrs; type: organism-based; parameters: dose 100 mg/kg, route intraperitoneal; conditions: in vivo, read-out: Activity
How it was run: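 Uninfected 8–10-week-old female and male Swiss Webster and C3H/He (H-2k) mice injected i.p. on day 1 every 2 h with escalating doses: 5, 15, 30, 50 and 100 mg/kg (cumulative 20, 50, 100, 200 mg/kg). Toxic and subtoxic signs inspected on days 2–3 per OECD guidelines; tolerated dose set at 48 h.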

For `CC(C)Oc1cc(NC(=N)c2ccccn2)ccc1-c1ccc(-c2ccc(NC(=N)c3ccccn3)cc2OC(C)C)o1`, the IC50 (Trypanosoma cruzi [1]) was 60 nM, the IC90 (Trypanosoma cruzi [1]) was 180 nM and the Activity (Trypanosoma cruzi [2]) was “Active”. For the same molecule, the IC50 (Trypanosoma cruzi [3]) was 60 nM, the Activity (Trypanosoma cruzi [4]) was “inactive” and the Activity (Trypanosoma cruzi [5]) was “inactive”. For the same molecule, the mortality at 48 h [6] was 80%.
